Measured values reported in ChEMBL document CHEMBL2331228, “Synthesis and insight into the structure-activity relationships of chalcones as antimalarial agents” (J Med Chem, 2013).
In brackets after ≈: the same amount, converted by molar mass. Activity calls are given as the source filed them. The rule behind the calls is not given here.

Legend:
Plasmodium yoelii [1] = assay: Antimalarial activity against chloroquine-resistant Plasmodium yoelii N-67 infected in Swiss mouse assessed as mean survival time at 20 mg/kg/day, po administered for 3 days (reference value: 9.20 +/- 0.44 days); type: functional
Plasmodium yoelii [2] = assay: Antimalarial activity against chloroquine-resistant Plasmodium yoelii N-67 infected in Swiss mouse assessed as reduction in parasitemia at 20 mg/kg/day, po administered for 3 days measured on day 4 relative to control; type: functional; design: scale not given: the % may be the effect or the level left
Plasmodium falciparum [3] = assay: Activation of Plasmodium falciparum recombinant Falcipain-3 using Z-LR-AMC as substrate at high concentration after 30 mins by microplate reader analysis
[4] = Inhibition of Plasmodium falciparum recombinant Falcipain-2 using Z-LR-AMC as substrate after 30 mins by microplate reader analysis
Plasmodium falciparum [5] = assay: Inhibition of Plasmodium falciparum recombinant Falcipain-3 using Z-LR-AMC as substrate at low concentration after 30 mins by microplate reader analysis
[6] = Mean residence time in Sprague-Dawley rat at 50 mg/kg, po by LC-MS/MS analysis; type: ADME, organism-based; design: dose 50 mg/kg, route oral; conditions: in vivo
Method in brief: (§1)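 Male Sprague-Dawley rats (n = 5, 220−240 g), single oral dose 50 mg/kg. Plasma stored at −70 °C, processed by acetonitrile protein precipitation, and analysed by LC-MS/MS with QC samples among calibrators.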

[7] = Apparent oral volume of distribution in Sprague-Dawley rat at 50 mg/kg by LC-MS/MS analysis; type: ADME, organism-based; design: dose 50 mg/kg, route oral; conditions: in vivo; method in brief: as §1
[8] = Apparent oral clearance in Sprague-Dawley rat at 50 mg/kg by LC-MS/MS analysis; type: ADME, organism-based; design: dose 50 mg/kg, route oral; conditions: in vivo; method in brief: as §1
[9] = Elimination half life in Sprague-Dawley rat at 50 mg/kg, po by LC-MS/MS analysis; type: ADME, organism-based; design: dose 50 mg/kg, route oral; conditions: in vivo, read-out: beta t1/2 (converted); method in brief: as §1
[10] = Tmax in Sprague-Dawley rat at 50 mg/kg, po by LC-MS/MS analysis; type: ADME, organism-based; design: dose 50 mg/kg, route oral; conditions: in vivo; method in brief: as §1
[11] = Cmax in Sprague-Dawley rat at 50 mg/kg, po by LC-MS/MS analysis; type: ADME, organism-based; design: dose 50 mg/kg, route oral; conditions: in vivo; method in brief: as §1
[12] = AUC (0 to t) in Sprague-Dawley rat at 50 mg/kg, po by LC-MS/MS analysis; type: ADME, organism-based; design: dose 50 mg/kg, route oral; conditions: plasma; method in brief: as §1
Plasmodium yoelii [13] = assay: Antimalarial activity against chloroquine-resistant Plasmodium yoelii N-67 infected in Swiss mouse assessed as mean survival time at 50 mg/kg/day, po administered for 3 days (reference value: 9.20 +/- 0.44 days); type: functional
Plasmodium yoelii [14] = assay: Antimalarial activity against chloroquine-resistant Plasmodium yoelii N-67 infected in Swiss mouse assessed as mean survival time of host at 50 mg/kg/day, ip administered for 3 days (reference value: 9.20 +/- 0.44 days); type: functional; conditions: route intraperitoneal
Plasmodium yoelii [15] = assay: Antimalarial activity against chloroquine-resistant Plasmodium yoelii N-67 infected in Swiss mouse assessed as reduction in parasitemia at 50 mg/kg/day, po administered for 3 days measured on day 4 relative to control; type: functional; design: scale not given: the % may be the effect or the level left
Plasmodium yoelii [16] = assay: Antimalarial activity against chloroquine-resistant Plasmodium yoelii N-67 infected in Swiss mouse assessed as reduction in parasitemia at 50 mg/kg/day, ip administered for 3 days measured on day 4 relative to control; type: functional; design: scale not given: the % may be the effect or the level left; conditions: route intraperitoneal
[17] = Selectivity index, ratio of CC50 for african green monkey Vero C1008 cells to IC50 for Plasmodium falciparum 3D7; type: functional
Method in brief: (§2)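 SI = CC50 (Vero, 72 h MTT) / IC50. IC50 comes from a 72 h SYBR Green I fluorescence assay: seven 2-fold dilutions in duplicate, 2% cell suspension at 0.8% parasitemia, and Logit regression of the dose-response.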

[18] = Selectivity index, ratio of CC50 for african green monkey Vero C1008 cells to IC50 for Plasmodium falciparum K1; type: functional; method in brief: as §2
[19] = Cytotoxicity against african green monkey Vero C1008 cells after 72 hrs by MTT assay; type: cell-based; conditions: chlorocebus sabaeus
Method in brief: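 Vero (C1008) cells were incubated with dilutions of compound for 72 h and read by MTT. CC50 was obtained by nonlinear regression.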

Plasmodium falciparum [20] = assay: Resistance ratio of IC5O for Plasmodium falciparum K1 to IC50 for Plasmodium falciparum 3D7; type: functional
Method in brief: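 Ratio of K1 IC50 to 3D7 IC50. Both come from the 72 h SYBR Green I fluorescence assay: seven 2-fold dilutions in duplicate, 0.8% parasitemia, IC50 by logit regression.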

Plasmodium falciparum [21] = assay: Antimalarial activity against chloroquine-resistant Plasmodium falciparum K1 after 72 hrs by SYBR Green I-based fluorescence assay; type: functional, organism-based; conditions: K1, 72 h
Method in brief: (§3)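 Parasites cultured in RPMI with 10% FBS, gentamycin and Fungizone (pH 7.2) at 37 °C in CO2. Compounds from DMSO stock (5 mg/mL). Seven 2-fold serial dilutions, duplicate wells. Cells added at 2% hematocrit, 0.8% parasitemia; uninfected-cell wells kept as background. After 72 h, lysis buffer with SYBR Green I, 1 h at 37 °C, fluorescence read. IC50 by logit regression of dose-response.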

Plasmodium falciparum [22] = assay: Antimalarial activity against schizont stage of chloroquine-sensitive Plasmodium falciparum 3D7 after 72 hrs by SYBR Green I-based fluorescence assay; type: functional, organism-based; conditions: 3D7, 72 h; method in brief: as §3
Plasmodium falciparum [23] = assay: Antimalarial activity against schizont stage of chloroquine-sensitive Plasmodium falciparum 3D7 after more than 40 hrs by Giemsa staining-based light microscopic analysis; type: functional; conditions: 3D7, 40 h
Method in brief: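 Ring stages (5% D-sorbitol synchronized) of 3D7 were grown in RPMI with 10% FBS, gentamycin and Fungizone at 37 °C under CO2. They were exposed in duplicate to compound (DMSO stock, 5 mg/mL) at 2, 10 and 50 μg/mL, with 3% cell suspension and 1% parasitized cells, for >40 h. Giemsa-stained thin smears were counted for schizonts. MIC is the lowest concentration giving 100% inhibition of schizont maturation.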

With `CCN(CC)CCCC(C)Nc1ccnc2cc(Cl)ccc12` (stereo not drawn) [CHLOROQUINE] the MST (Plasmodium yoelii [1]) was over 28 days and the Activity (Plasmodium yoelii [2]) was 99%.
In the case of `CC(C)=CCCC1(C)C=Cc2c(ccc(C(=O)/C=C/c3cc(C=O)ccc3O)c2O)O1` (stereo not drawn), the Activity (Plasmodium falciparum [3]) is reported as “Active”, the IC50 [4] is reported as 13.5 µM and the inhibition (Plasmodium falciparum [5]) is reported as “inactive”. It also gave an MRT [6] of 3.89 h, a Vd/F [7] of 433 L/kg and a CL/F [8] of 2140 mL/min/kg. The half-life [9] was 139 min, the Tmax [10] was 3 h and the Cmax [11] was 78.3 ng/mL. The AUC(0-t) [12] was 389 ng·h/mL, the MST (Plasmodium yoelii [13]) was 9.2 days and the MST (Plasmodium yoelii [14]) was 17.4 days. The Activity (Plasmodium yoelii [15]) was 23%, the Activity (Plasmodium yoelii [16]) was 98% and the “Ratio CC50/IC50” value [17] was 64. The “Ratio CC50/IC50” value [18] was 23.7, the CC50 at 72 h [19] was 22.2 µM and the “Ratio IC50” value (Plasmodium falciparum [20]) was 2.6. It also gave an IC50 (Plasmodium falciparum [21]) of 935 nM, an IC50 (Plasmodium falciparum [22]) of 347 nM and an MIC (Plasmodium falciparum [23]) of 1.19 µM (≈ 0.498 µg/mL).
